For data set [1], the system named is Rho^P23H/+ mice. The experiment in a line: Electroretinogram. Format: in vivo, mouse. The method in brief: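 Rho^P23H/+ mice (homozygous knock-in crossed with C57BL/6J). Test compound given by intravitreal injection to one eye, PBS to the other. Dosing was a single 25 or 100 pmol at PND 15 with ERG at PND 32, or four weekly injections (PND 15, 22, 29, 36) with ERG at PND 44. Scotopic ERG used eight flashes. Photopic ERG used six flashes (0.01–30 cd·s/m²) after 5 min adaptation to 10 cd/m², on that background. Age-matched Rho^+/+ controls. Two-way ANOVA.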

Data set [2] has as its system chymotrypsin-like proteasome activity. The experiment in a line: Proteasome activity assay. In kind it is cell-based. To be noted: NIH3T3(RHO^P23H/GFP) and NIH3T3(RHO^WT/GFP) cells, MTX 0.0195 to 10 μM, 24 h. In short, it runs like this:
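Cells were seeded at 2500/well in 384-well plates and after 3 h treated for 24 h with test compound at 0.0195–10 μM final. Controls were 0.1% DMSO (100%) and 5 μM MG-132 for 8 h (0%). Proteasome-Glo reagent with Suc-LLVY-Glo substrate was added, shaken 2 min and held 24 min at RT. Luminescence gave chymotrypsin-like activity, normalized to the controls.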

Data set [3] addresses T1, P23H rhodopsin (Mus musculus, UniProt P15409, P23H). The data set is described as follows: Image-based. In kind it is cell-based.
Data set [4] concerns Rho^P23H/+ mice. The data set is described as follows: Retinal immunohistochemistry. In kind it is in vivo, mouse. The method in brief: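 Rho^P23H/+ mice received intravitreal test compound (25 or 100 pmol) in one eye and PBS in the fellow eye. Dosing was either a single injection at PND 15, with eyes enucleated at PND 33, or four weekly injections from PND 15, with enucleation at PND 46. Retinae were processed for rhodopsin immunohistochemistry and ONL nuclear counts. Age-matched Rho^+/+ mice served as normal controls.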

The next data set has as its system WT rhodopsin. The data set is described as follows: Rhodopsin immunoblot of NIH3T3. Format: cell-based, mouse. To be noted: 10 μM MTX plus 100 nM BafA1, 24 h. In short, it runs like this: (§1)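 Cells were seeded at 5 × 10⁵/well in 6-well plates for 17 h, then given fresh medium with test compound and inhibitor. Protein was measured by A280. Rhodopsin blots loaded 100 μg (P23H line) or 20 μg (WT line), run on 10% and 16% SDS-PAGE and transferred to nitrocellulose. Membranes were blocked 1 h in 5% BSA/PBS-0.05% Tween 20, probed with primary overnight at 4 °C and secondary 1 h at RT, with chemiluminescent detection.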
For orientation: A western blot detects proteins with antibodies after separation by electrophoresis.

Data set [5] deals with rhodopsin mutants (T4R, P23H, P53R, C110Y, D190N, P267L). Format: cell-based, mouse. To be noted: U2OS cells. In short, it runs like this:
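U2OS stable lines expressed WT or mutant mouse rhodopsin fused to Venus. Cells were transfected with pcDNA3.1 Zeo constructs, kept 48 h in DMEM/10% FBS, then selected with 400 μg/mL Zeocin. Stable cells were treated with test compound at 10 μM and immunostained for rhodopsin.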

In data set [6] the target is P23H rhodopsin fused with Renilla luciferase (Mus musculus, UniProt P15409, P23H). The experiment in a line: Rluc reporter assay in Hek293. Format: cell-based. To be noted: HEK293, read-out: Rluc assay Hek293 (RHO^P23H-Rluc) Efficacy. (In general: Reporter assays use an easily measured gene product as a stand-in for the process of interest.)
Data set [7] deals with T1, P23H rhodopsin. The data set is described as follows: Rhodopsin immunoblot of NIH3T3. Format: cell-based. The settings on record: 10 μM MTX plus 100 nM BafA1, 24 h. The method in brief:
as §1

The target of data set [8] is T1, P23H rhodopsin. The experiment in a line: Non-radioactive pulse-chase assay in NIH3T3. The settings on record: 10 μM. Format: cell-based. The method in brief: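 Non-radioactive pulse-chase. Cells (3 × 10⁵/well, 24-well) were grown overnight, starved in Met-free DMEM for 1 h, then pulsed with 50 μM L-AHA for 4 h (50 μM Met as negative control). Chase was 24 h in DMEM with 2 mM Met ± 10 μM test compound. Lysates (200 μg) were clicked with 5 μM BTN-sDIBO for 1 h at 37 °C, immunoprecipitated with 1D4, eluted at pH 2.8, dot-blotted and probed with HRP-streptavidin. Values normalized to DMSO on the same membrane; N=3, unpaired two-tailed t-test.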

Data set [9] relates to Rho^P23H/+ mice. The data set is described as follows: Immunoblot of LC3 and SQSTM1/p62 in retinae after IVI. In kind it is in vivo, mouse. To be noted: 25 pmol IVI at PND 15, 48 h after treatment. In short, it runs like this:
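Rho^P23H/+ mice received a 25 pmol/eye intravitreal injection of test compound at PND 15, with PBS in the contralateral eye. Retinae were taken 48 h later, and 30 μg of lysate was immunoblotted for SQSTM1/p62 and LC3 with β-actin as loading control. Blotting used SDS-PAGE, nitrocellulose transfer, 1 h blocking in 5% BSA/PBS-0.05% Tween 20, primary antibody overnight at 4 °C, secondary 1 h at RT, and chemiluminescent detection.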

Data set [10] addresses T1, P23H rhodopsin. The experiment in a line: Rhodopsin dot blot of NIH3T3. In kind it is cell-based. The settings on record: NIH3T3(RHO^P23H/GFP) cells, 10 μM, 24 h, vs DMSO control. In short, it runs like this:
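NIH3T3(RHO^P23H/GFP) cells were seeded at 2.5 × 10⁴/well in 96-well plates, attached 4 h, then given medium with 2× test compound to reach 10 μM final for 24 h. Cells were PBS-washed and lysed in RIPA with protease inhibitors plus 6 s sonication. Of each well's lysate, 90% was dotted on nitrocellulose, air-dried and probed with 0.1 μg/mL HRP-1D4. Densitometry was normalized to DMSO.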

The nature of data set [11]: Estimated vitreous concentration after intravitreal injection, rabbit. The settings on record: 1.76 μmol, vitreous cavity about 1.5 mL, ref [70].
A further data set concerns RHO transcripts. The experiment in a line: qPCR of RHO transcripts in NIH3T3. Format: cell-based, mouse. The settings on record: 10 μM, 24 h. The method in brief: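 NIH3T3 cells stably expressing WT or P23H rhodopsin (GFP lines) were seeded in 24-well plates at 2.5×10⁵ cells/well and cultured overnight at 37 °C, 5% CO₂. They were then exposed to test compound in culture medium for 24 h. RNA was precipitated by centrifugation at 12,000×g for 10 min at 4 °C, washed with 75% ethanol, air-dried and dissolved in nuclease-free water before qPCR.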

Where [12] appears, read: single IVI 100 pmol at PND 15, ERG at PND 32.
The mark [13] stands for this setting: single IVI 25 pmol at PND 15, IHC at PND 33.

Regarding `CN(Cc1cnc2nc(N)nc(N)c2n1)c1ccc(C(=O)N[C@@H](CCC(=O)O)C(=O)O)cc1` [CL-009, methotrexate], the “Multi-flash scotopic and photopic b-waves compared to PBS control group” value with Rho^P23H/+ mice [1] (four weekly IVIs starting at PND 15 (25 pmol per treatment), ERG at PND 44) is listed as “significantly increased”. Further, the “Photopic ERG responses vs PBS treated or non-treated eyes” value in the data set with Rho^P23H/+ mice [1] (single IVI 25 pmol at PND 15, ERG at PND 32) is listed as “higher”. In addition, in the data set on Rho^P23H/+ mice [1] (setting [12]), the “Multi-flash scotopic ERG a- and b-waves vs PBS or non-treated eyes” value is “no effect”; the “Photopic ERG responses vs PBS treated or non-treated eyes” value was “did not show any effects”. In addition, the “Ratio of scotopic and photopic b- to a-wave amplitudes” value in the data set on Rho^P23H/+ mice [1] (single IVI at PND 15, ERG at PND 32) is recorded as “not affected”. Moreover, in data set [2], the Chymotrypsin-like proteasome activity entry was “did not affect”. The “Mean intensity of P23H rhodopsin immunostaining per cell” value on P23H rhodopsin [3] (MTX alone) is “reduced in an MTX dose-dependent manner”. The Emax on P23H rhodopsin [3] (NIH3T3, 24 h, read-out: Image-based assay NIH3T3 (RHO^P23H/GFP) Efficacy) was 36%. Besides, in the data set with Rho^P23H/+ mice [4] (100 pmol IVI, Rho^P23H/+ mice), the “Retinal degeneration caused by MTX” value is on record as “did not see obvious retinal degeneration”. For the same compound, the “Nucleus number in the ONL vs PBS group, superior side” value in the data set on Rho^P23H/+ mice [4] (four IVIs of 25 pmol, IHC at PND 46) was “higher”. Besides, in the data set with Rho^P23H/+ mice [4] (setting [13]), the “ONL nucleus number, either side of the retina” value is reported as “No change”; the “Total rhodopsin level and rhodopsin in the OS compared to PBS control, superior side” value is “significant increase”. In addition, the “WT rhodopsin level under BafA1 and MTX co-treatment (immunoblot)” value in the data set with WT rhodopsin was “accumulation”. The “Rhodopsin immunofluorescence in cells expressing the P23H, C110Y, D190N and P267L mutants” value in data set [5] is recorded as “dose-dependent reductions”. Also, the Emax in data set [6] was 53%. For the same compound, the “MTX induced P23H rhodopsin clearance under co-treatment with BafA1 (immunoblot)” value at P23H rhodopsin [7] is reported as “abolished”. The “BTN-AHA labeled P23H rhodopsin at 24 h of chase in comparison to DMSO control” value on P23H rhodopsin [8] is “significantly reduced”. In the data set with Rho^P23H/+ mice [9], the “LC3-II level in retinae compared to PBS control” value was “increase” and the “SQSTM1/p62 level in retinae compared to PBS control” value is listed as “decrease”. At P23H rhodopsin [10], the “Rho protein level (Dot blot)” value was “Down”. The “Final concentration in vitreous” value in data set [11] was “about 1 mM”. For the same compound, in the data set on RHO transcripts (NIH3T3(RHO^P23H/GFP) cells, vs DMSO control), the “Rho mRNA level (qPCR)” value is given as “No Change”. The “WT and P23H rhodopsin transcripts in comparison to DMSO control” value in the data set with RHO transcripts (both NIH3T3(RHO^P23H/GFP) and NIH3T3(RHO^WT/GFP) cells) was “did not affect”.

These data come from paper PMC7688577 (FASEB journal : official publication of the Federation of …, 2020).
